Only some compounds are listed: those with a hit (about 3.4% of all), similar ones and a draw of the others.
ANO1 activ: activators or potentiators of mouse TMEM16A chloride channel; actives 0.3% (n = 340,000); Q8BHY3; AID 623877; B-score at 10 µM; HEK293 TMEM16A/YFP-H148Q/I152L, iodide quench fluorescence; stronger effect = lower value;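 active = fluorescence-ratio B-score plate-corrected deviation score at least 3 library SD below zero, with starting fluorescence score within 5 deviations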;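 note: channel opened by trigger with iodide after compound preincubation; score built on the fluorescence ratio of max minus min over baseline; more negative score means more quench and so TMEM16A activation or potentiation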
Target sequence (Q8BHY3 whole entry, looked up): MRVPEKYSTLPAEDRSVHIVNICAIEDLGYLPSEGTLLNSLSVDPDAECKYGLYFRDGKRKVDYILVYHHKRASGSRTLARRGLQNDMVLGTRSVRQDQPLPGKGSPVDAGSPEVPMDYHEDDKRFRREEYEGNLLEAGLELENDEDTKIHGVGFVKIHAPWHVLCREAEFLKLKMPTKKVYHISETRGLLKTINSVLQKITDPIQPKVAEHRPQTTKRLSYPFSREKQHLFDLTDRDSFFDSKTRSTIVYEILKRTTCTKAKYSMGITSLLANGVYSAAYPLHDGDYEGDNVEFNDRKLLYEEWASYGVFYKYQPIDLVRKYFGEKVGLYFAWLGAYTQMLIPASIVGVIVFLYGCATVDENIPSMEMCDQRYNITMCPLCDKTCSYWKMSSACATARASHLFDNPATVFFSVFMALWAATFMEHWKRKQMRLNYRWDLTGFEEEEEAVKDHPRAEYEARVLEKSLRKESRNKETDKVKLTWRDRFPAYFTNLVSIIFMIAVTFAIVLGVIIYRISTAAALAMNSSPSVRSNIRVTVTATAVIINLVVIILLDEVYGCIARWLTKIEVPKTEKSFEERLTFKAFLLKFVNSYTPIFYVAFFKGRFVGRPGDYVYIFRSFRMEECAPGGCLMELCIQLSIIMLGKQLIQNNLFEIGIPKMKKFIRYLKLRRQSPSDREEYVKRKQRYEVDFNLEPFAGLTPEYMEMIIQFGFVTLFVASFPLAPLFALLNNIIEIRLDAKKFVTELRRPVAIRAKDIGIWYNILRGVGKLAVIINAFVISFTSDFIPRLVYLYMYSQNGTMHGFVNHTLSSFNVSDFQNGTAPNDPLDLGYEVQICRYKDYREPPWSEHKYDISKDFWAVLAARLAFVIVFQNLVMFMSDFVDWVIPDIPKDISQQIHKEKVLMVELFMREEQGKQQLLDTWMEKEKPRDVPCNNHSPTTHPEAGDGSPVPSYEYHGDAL
TMEM16A inh: inhibitors of mouse TMEM16A calcium-activated chloride channel; normalized B-score (activity score, 25-100; higher = stronger inhibition) at 10 µM; Q8BHY3; AID 588511; actives 1.2% (n = 310,000); HEK293 TMEM16A/YFP iodide influx fluorescence, ionomycin;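 active = ratio plate-corrected score three or more library SD toward inhibition, starting fluorescence score within five deviations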;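 note: score derived from kinetic fluorescence span divided by baseline fluorescence per well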
MC4R antagonist: antagonists of human melanocortin 4 receptor (MC4R); P32245; MC4R-expressing cells, MTII-stimulated cAMP, LANCE TR-FRET; inhibition, % at 6.5 µM; actives 0.48% (n = 360,000); AID 540295;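 active = inhibition above its plate's cutoff, the mean of tested wells on that plate plus 3 SD, cut at about 29% in these data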;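 note: 0% = Melanotan II alone and 100% = Melanotan II plus saturating MCL0020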
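Assay system: U2OS cells stably expressing human melanocortin 4 receptor (MC4R) / Dosing: 6.5 µM / Timing: compound 30 min, challenge 1 h, detection 1 h / Measured by: Eu-cAMP/anti-cAMP TR-FRET, emission 671 nm / Replicates: singlicate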
MC4R barr agon: human MC4R agonism via beta-arrestin; P32245; U2OS MC4R beta-arrestin complementation, luminescence; percent of melanotan II response, DMSO zero; activation, % at 8.9 µM; actives 0.98% (n = 360,000); AID 540308;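 active = activation above a per-plate cutoff, the mean activation of sample wells on that plate plus 3 SD, cut at about 8% in these data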
HTR2A ag: activates the mouse 5-HT2A serotonin receptor | actives 0.66% (n = 360,000) | AID 624169 | CHO-K1 mHTR2A beta-arrestin complementation, luminescence; percent of 30 µM serotonin response | activation, % at 7.6 µM;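 active = activation above a run cutoff, the mean activation of all tested compounds plus 3 SD, cut at about 14% in these data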;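 note: 0% = plate median of compound wells and 100% = 30 µM serotonin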
beta cell repl: induces beta-cell replication in MIN6 cells; proliferation, % at 10 µM; actives 0.29% (n = 330,000); MIN6 cells proliferation, ATPlite luminescence, 48 h; cells starved in 0.2% serum; 100% = growth in 10% serum; AID 2380;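 active = compounds whose signal lies at least 3.5 SD above the mean of all wells on their plate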;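 note: 0% = DMSO-treated cells in low-serum medium and 100% = 10% serum control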
* = called active by the depositor; i = inactive; . = not tested or not shown.

SMILES	ANO1 activ	TMEM16A inh	MC4R antagonist	MC4R barr agon	HTR2A ag	beta cell repl
CCCCCCCCNC(C)C(O)c1ccc(SC(C)C)cc1 (stereo unspecified)	i	25*	3	6	-3	-8
CSc1cnn(CCC#N)c(=O)n1	.	.	.	.	-2	.
CC(C)(C)OC(=O)C[C@@H]1C/C=C\C[C@H](CC(=O)N(CCO)Cc2ccccc2)C(=O)N[C@H](Cc2ccccc2)COC1=O	i	.	6	-2	-10	-3
CC(C)(C)c1ccc(C(=O)NC(=S)NNC(=O)c2cccs2)cc1	i	100*	-2	-4	0	.
O=c1c(Cl)c(Cl)cnn1Cc1ccc(F)cc1	i	i	52*	-2	6	-6
CC(=O)NC(Cc1c[nH]c2ccccc12)C(=O)N1CCN(S(=O)(=O)c2ccccc2)CC1 (stereo unspecified)	i	.	1	-3	-6	-2
CC1(C)[C@@H](O)CC[C@]2(C)C3C(O)C=C4[C@H]5C[C@@](C)(C(=O)O)CC[C@]5(C)CC[C@]4(C)[C@]3(C)CC[C@@H]12 (stereo partly specified)	.	100*	.	.	.	-5
O=C(COc1ccccc1)N[C@@H]1c2ccccc2CC[C@@H]1OCc1ccccc1	.	.	17	8.4*	-1	.
Cc1ccc(NC(=O)c2cccnc2C(=O)O)nc1	i	i	9	1	3	0
CS(=O)(=O)N(Cc1ccco1)Cc1ccccc1Cl	i	i	16	-1	-2	3
COc1cc(C(=O)N(C)C2CCCCC2)cc(OC)c1OC	.	.	11	0	2	.
O=P(CCCCCCCCCP(=O)(c1ccccc1)c1ccccc1)(c1ccccc1)c1ccccc1	i	100*	9	5	-5	-5
COc1cc(NC(=O)[C@@H]2CCCN(S(=O)(=O)c3cccc4cccnc34)C2)cc(OC)c1OC	i	25*	13	1	13	-5
Cc1ccc(NC(=O)CCc2nnc3ccc(NCc4ccco4)nn23)cc1	i	i	8	-2	-7	0
Cc1ccccc1OCc1nnc(SCC(=O)Nc2ccc3nc(SCC(=O)NC(C)(C)C)sc3c2)n1C	i	100*	0	11*	-3	-4
COc1ccc(C(=O)Nc2ccc(Nc3ccccc3)cc2)cc1Br	i	i	-3	9.4*	-6	-3
FC(F)(F)c1cccc(NC(=S)Nc2ccc(Cl)cc2Cl)c1	i	100*	5	2	1	-8
COc1ccc(NC(=O)c2ccc(NC3CC(=O)N(c4ccc(C)cc4C)C3=O)cc2)cc1 (stereo unspecified)	i	i	10	8.2*	3	-2
O=C(COc1ccc(C2SCCS2)cc1)Nc1ccc(Cl)cc1	i	i	10	-1	-1	-2
COc1ccc(OC)c(NC(=O)c2cc(S(=O)(=O)N3CCCC3)cn2C)c1	i	i	2	1	0	1
Cc1ccccc1C(=O)Nc1nnc(S(=O)(=O)N(C)Cc2ccco2)s1	i	i	-4	-1	6	-3
O=C(/C=C/c1ccc(OCCCF)cc1)NCc1ccc(Cl)c(Cl)c1	i	i	9	8.9*	-2	-1
O=C(NCCC1=CCCCC1)C(c1ccccc1)c1ccccc1	i	i	2	8.5*	-8	-5
COc1ccc(NC(=O)C2CC2)cc1OC1CCCC1	i	i	15	-1	2	2
O=C(c1ccccc1)N1CCC(c2nc(-c3ccc(S(=O)(=O)NCC4CCCO4)cc3)no2)CC1 (stereo unspecified)	i	25*	8	-1	9	-3
SMILES	ANO1 activ	TMEM16A inh	MC4R antagonist	MC4R barr agon	HTR2A ag	beta cell repl
CCOc1ccc(C2CC(c3ccc(CC)cc3)n3nc(N)nc3N2)cc1 (stereo unspecified)	i	i	1	4	-2	3
CNC[C@H](CC1CCCCC1)NC[C@H](Cc1ccccc1)NCCC12CC3CC(CC(C3)C1)C2	i	100*	27	26*	3	-7
COc1cccc(CN(C)C(=O)CN2C(=O)NC(c3ccccc3)(c3ccccc3)C2=O)c1	-48*	.	-5	-1	-8	-4
Cc1ccc(OCC(=O)N(Cc2cccc(Cl)c2)C2CCS(=O)(=O)C2)cc1C (stereo unspecified)	-40*	i	4	-2	1	-1
COc1ccccc1-c1cccc2nccn12	.	.	9	3	-3	.
CCCC/C(O)=C1\C(=O)CCCC1=NCCc1c(C)[nH]c2ccc(OC)cc12	i	i	11	1	-5	0
CCC1(C(=O)OC)NC(c2ccco2)C2C(=O)N(c3ccccc3)C(=O)C21 (stereo unspecified)	-4.8*	i	1	0	-2	-3
O=C(CCCCCN1C(=O)c2cccc([N+](=O)[O-])c2C1=O)NCCc1ccccc1	.	.	5	-1	8	.
Cc1ccc(S(=O)(=O)N2CCN(C(=O)COC(=O)c3ccccc3OC(F)F)CC2)c(C)c1	i	.	8	0	7	.
O=[N+]([O-])c1ccc(NC(=S)NCCc2ccccc2)cc1	i	100*	3	-2	0	-6
NC(=O)C1CCCN(C(=O)c2ccc(S(=O)(=O)N3CCCCCC3)cc2)C1 (stereo unspecified)	-13*	.	-5	-3	-3	1
Cc1cc2c3c(c1)C(C)(c1ccccc1)CC(C)(C)N3C(=O)C21C(C#N)=C(N)OC2=C1C(=O)CC(C)(C)C2 (stereo unspecified)	i	i	3	-1	0	-6
CCCn1nnnc1NCc1ccccc1OCc1cccs1	i	i	0	1	-4	-1
CCN(CC(=O)Nc1cc(S(=O)(=O)N2CCCCC2)ccc1C)Cc1ccccc1	i	i	17	-1	-13	-3
CC1CCC(C(C)C)C(OC(=O)COC(=O)c2cc(O)ccc2N)C1 (stereo unspecified)	i	i	10	7	3	-3
CCN(CC)c1ccc(NC(=O)CSc2nc(C3CC3)nc3ccccc23)cc1C	i	i	-16	8.9*	1	1
C=CCN(c1ccccc1OC)S(=O)(=O)c1cccc(C(=O)OCC(=O)c2c(N)n(C)c(=O)n(C)c2=O)c1	i	.	0	-1	3	.
COC(=O)C1=C(C)OC(N)=C(C#N)C1c1ccco1 (stereo unspecified)	i	i	0	-3	0	-2
CN(C)c1ccc(NC(=O)CN2CCc3ccccc3C2)cc1	i	i	1	-1	-8	-2
CC(C)(C)[C@@H]1COC(=O)[C@H](Cc2ccc(F)cc2)CC/C=C\C[C@@H](CC(=O)N(CCO)Cc2ccccc2)C(=O)N1	i	.	0	-2	-10	-5

Bioassay records (PubChem)
